Screens (PubChem)
A selection: hits, their analogues and other compounds. The true share with any hit is near 2.3%.
PAFAH2 inh: inhibitors of human PAFAH2. AID 492956. 340,000 compounds, 0.99% hits. recombinant PAFAH2, FP-rhodamine activity probe, fluorescence polarization. Q99487. inhibition, % at 3.39 µM;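 active means inhibition above the mean over all tested compounds plus 3 SD, cut at about 30% in these data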;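 further: inhibitors block probe labeling of enzyme so polarization drops; 0% = enzyme with DMSO and 100% = wells lacking PAFAH2 protein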
Apaf-1 inh: human Apaf-1 inhibition; O14727; reconstituted apoptosome caspase-3 activity, DEVD-Rh110 fluorescence; inhibition, % at 20 µM; 330,000 compounds, 0.71% hits; AID 489030; active means inhibition of at least 40% at 20 µM;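 further: plate controls were DMSO wells for no effect and DEVD-CHO caspase inhibitor wells for full effect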
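Material: reconstituted apoptosome with Apaf-1, cytochrome c, caspase-9, procaspase-3, dATP; medium: pH 7.5 Hepes buffer with CHAPS, BSA, DTT; also added: cytochrome c and DEVD-Rh110 substrate; timing: 30 min plus 50 min, RT; signal: Rh110 fluorescence intensity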
TDP2 inh: blocks human TDP2 phosphodiesterase activity; O95551; 370,000 compounds, 0.34% hits; recombinant TDP2, T5PNP hydrolysis, p-nitrophenol absorbance 415 nm; inhibition, % at 12.8 µM;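 active means inhibition above the mean of all tested compounds plus 3 SD, set per campaign, cut at about 25% in these data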;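 further: 0% = DMSO with enzyme and 100% = buffer with substrate but no TDP2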
Target sequence (O95551 whole entry, looked up): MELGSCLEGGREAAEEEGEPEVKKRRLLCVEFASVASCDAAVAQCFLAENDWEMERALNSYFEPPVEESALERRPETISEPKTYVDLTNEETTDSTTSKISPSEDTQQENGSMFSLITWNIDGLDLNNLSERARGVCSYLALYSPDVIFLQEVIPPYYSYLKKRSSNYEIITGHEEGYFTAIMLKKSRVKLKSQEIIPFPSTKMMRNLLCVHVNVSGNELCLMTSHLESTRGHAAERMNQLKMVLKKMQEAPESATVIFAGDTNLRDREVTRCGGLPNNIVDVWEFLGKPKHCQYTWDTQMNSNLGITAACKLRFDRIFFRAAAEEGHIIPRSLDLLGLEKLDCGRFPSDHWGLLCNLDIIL
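Assay system: recombinant human TDP2 / Reagent: T5PNP substrate at 5 mM, a TopII-DNA adduct mimic / Measured by: epi absorbance from released p-nitrophenol / Evaluation: % inhibition relative to enzyme-containing and enzyme-free wells / Control set: enzyme-free and DMSO wells / Replicates: each compound tested once, singlicate / Schedule: enzyme reaction with compound for 2 h at 37 °C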
PAFAH1B3 inh: inhibitors of human PAFAH1B3; recombinant PAFAH1B3, FP-rhodamine probe, fluorescence polarization; inhibition, % at 3.39 µM; 340,000 compounds, 0.28% hits;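 active means inhibition above the screen-wide average of all tested compounds plus 3 SD, cut at about 25% in these data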;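 further: 0% = enzyme with DMSO only and 100% = wells lacking PAFAH1B3 protein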
Target sequence (Q15102 whole entry, looked up): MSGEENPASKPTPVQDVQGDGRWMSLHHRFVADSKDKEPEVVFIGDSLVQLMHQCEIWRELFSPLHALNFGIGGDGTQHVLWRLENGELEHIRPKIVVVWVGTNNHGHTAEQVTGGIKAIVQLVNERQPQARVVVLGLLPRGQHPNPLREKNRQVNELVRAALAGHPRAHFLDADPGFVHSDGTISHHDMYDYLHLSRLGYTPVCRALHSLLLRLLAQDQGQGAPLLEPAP
PAFAH1B2 FP inh: blocks human PAF acetylhydrolase 1b catalytic subunit 2; P68402; 340,000 compounds, 1.2% hits; inhibition, % at 3.39 µM; recombinant PAFAH1B2, FP-rhodamine activity probe, fluorescence polarization;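 active means inhibition above the mean of all tested compounds plus 3 SD, cut at about 24% in these data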;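 further: 0% = enzyme with DMSO and 100% = wells lacking PAFAH1B2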
Numbers without * were called inactive; . = no result given.

SMILES	PAFAH2 inh	Apaf-1 inh	TDP2 inh	PAFAH1B3 inh	PAFAH1B2 FP inh
CCCn1nc([N+](=O)[O-])c(C(C#N)c2nc3ccccc3s2)c(Cl)c1=O (stereo not drawn)	60.1*	18.9	3.6	14.5	15.2
CCC1CN(C(=O)NCc2ccccc2)c2cc(C)ccc2O1 (stereo not drawn)	70.9*	8.6	1.1	49.7*	35.8*
CC(C)=CCc1cc(-c2oc3cc(O)cc(O)c3c(=O)c2O)ccc1O	-8.4	-11.0	-5.3	26.2*	12.6
O=S(=O)(Cc1ccc(Cl)cc1)Oc1ccc(Cl)cc1	-1.2	.	-3.3	4.8	24.8*
COc1cccc2c1C(=O)c1c(O)c3c(c(O)c1C2=O)C[C@@](O)(C(=O)CO)C[C@@H]3O[C@H]1C[C@H](N)[C@@H](O)[C@H](C)O1	55.0*	55.8*	.	42.9*	51.4*
COc1ccc(NC(=O)N(C)C[C@H]2Oc3c(NC(=O)Nc4ccc(C(F)(F)F)cc4)cccc3C(=O)N([C@H](C)CO)C[C@@H]2C)cc1	-2.9	10.9	3.5	6.6	35.5*
CC(=NNC(=O)CSc1nnc(-c2ccc(C(C)(C)C)cc2)n1-c1ccccc1)c1cccc2ccccc12	.	.	-10.5	.	.
CC1OC(Nc2ccc(N=Nc3ccccc3)cc2)C(O)C(O)C1O (stereo not drawn)	2.0	7.1	-5.6	4.9	1.3
COc1ccccc1/C=C/C(=O)Nc1cccc(S(=O)(=O)N2CCOCC2)c1	-4.2	0.0	0.7	-0.9	-4.3
CCCC1CCC2(CC1)CCC2OC(=S)NCc1ccc(Cl)cc1 (stereo not drawn)	.	.	-5.9	.	.
O=S(=O)(c1ccc(SCc2ccc(Cl)cc2)nc1)N1CCCC1	1.8	13.0	-16.4	5.8	25.8*
COc1ccc(N=Cc2nc(-c3ccco3)oc2O)cc1	82.1*	5.8	-11.9	3.6	2.7
C=CCC[C@H](Cc1ccc(F)cc1)C(=O)O[C@H](CNC(=O)[C@@H](CC=C)CC(=O)N(CCO)Cc1ccccc1)c1ccccc1	5.7	23.3	-0.5	5.0	26.8*
Cc1oc2c(CN(C)C)c(O)ccc2c(=O)c1-c1cscn1	2.5	-19.1	37.6*	8.6	-1.2
C#CCOCCOCCOCCNc1nc(N2CCN(C(=O)[C@H](Cc3cc4ccccc4[nH]3)n3cc([C@@H](N)C(C)CC)nn3)CC2)nc(N2CCN(C(=O)[C@H](Cc3cc4ccccc4[nH]3)n3cc([C@@H](N)Cc4ccc(O)cc4)nn3)CC2)n1 (stereo partly drawn)	.	60.4*	.	.	.
Fc1ccc(-c2n[nH]c(=S)n2Cc2ccccc2)cc1	-5.0	0.9	.	7.6	28.2*
CCOC(=O)[C@@]12CN(C(=O)OC(C)(C)C)CC=C1N(Cc1ccc(OC)cc1)C(=O)[C@H]2CC(=O)N1CCSCC1	.	.	3.8	.	.
Cc1cccc(N=C2NC(=O)/C(=C/C=C/c3ccco3)S2)c1C	47.7*	.	14.2	9.2	8.9
COc1ccc(C2=Nn3c(nnc3-c3ccccc3F)SC2)cc1OC1CCOC1 (stereo not drawn)	0.2	20.5	3.9	16.0	3.6
CCOC(=O)N1CCN(C2=Nc3cccc4cccc2c34)CC1	-1.4	-0.2	6.1	6.8	0.8
CCC(C)(C)C1CCC2(CC1)NC(=O)N(CC(=O)N1CCN(C(=O)c3ccco3)CC1)C2=O (stereo not drawn)	0.2	-8.3	10.0	1.9	24.7*
COc1cc(C[C@@H](C)[C@@H](C)Cc2ccc(O)c(OC)c2)ccc1O	8.1	19.2	6.4	2.0	26.5*
N#C/C(=C(/O)c1ccc2c(c1)OCO2)c1nc2cc(C(F)(F)F)ccc2s1	19.0	-3.2	7.8	11.0	88.5*
CCC(C)N(C(=O)c1oc(=O)c2ccccc2c1-c1ccc(C)cc1)C(C)CC (stereo not drawn)	.	.	1.4	.	.
Cn1cc([N+](=O)[O-])c(C(=O)Nc2ccn(C34CC5CC(CC(C5)C3)C4)n2)n1	1.4	6.8	-8.5	1.8	25.3*
SMILES	PAFAH2 inh	Apaf-1 inh	TDP2 inh	PAFAH1B3 inh	PAFAH1B2 FP inh
Cc1cc(Cl)ccc1NC(=O)CCC(=O)N/N=C/c1cc([N+](=O)[O-])ccc1O	6.3	-12.0	-1.2	3.0	3.2
CCOC(=O)N=Nc1c2ccccc2c2nc3no[nH]c3nc12	.	88.4*	20.6	.	.
CCn1c(COc2ccc(=O)n(-c3ccccc3)n2)nnc1SCc1cccc(OC)c1	4.5	2.5	7.8	2.3	6.5
O=C1NCCOC(=O)[C@@H](Cc2ccc(F)cc2)C/C=C\C[C@@H]1CC(=O)N(CCO)Cc1ccccc1	-0.8	-2.3	15.6	1.2	26.4*
CCC(C)(C)C1CCC2(CC1)NC(=O)N(CC(=O)NCCOc1ccccc1)C2=O (stereo not drawn)	9.5	27.4	-1.9	11.5	28.5*
COc1cc(OC)cc(-c2csc(N3CCC(C(N)=O)CC3)n2)c1	.	.	-9.0	.	.
N#Cc1c(-c2ccccc2)nc(SCC(=O)Nc2ccc(OC(F)(F)Cl)cc2)[nH]c1=O	-4.0	11.4	11.5	13.7	78.9*
O=C(O)CCc1ccc(NCc2cccc(Oc3ccccc3)c2)cc1	0.2	-2.9	12.8	13.6	24.4*
O=Nc1c2nc3ccccc3n(O)c-2c2ccccc12	11.5	10.0	8.8	53.8*	36.0*
CCC(C)Nc1ccc(NC(C)CC)cc1 (stereo not drawn)	12.3	42.7*	.	12.6	7.3
O=C1N2Cc3ccccc3C2CS(=O)(=O)N1C1CCCC1 (stereo not drawn)	.	.	-0.1	.	.
O=C(Nc1nc2ccc(S(=O)(=O)N3CCCCC3)cc2s1)c1ccncc1	-2.4	-1.2	-1.1	6.2	30.1*
C#CCN1CC(N(C)CCOC(=O)c2ccc(F)cc2)CS1(=O)=O (stereo not drawn)	.	.	-5.5	.	.
C[C@H]1COC(=O)CCCC/C=C\C[C@H](CC(=O)N(CCO)Cc2ccccc2)C(=O)N1	2.4	10.0	-3.6	12.3	3.2
O=C(C1CCN(c2cncnc2)CC1)N1CCCC1	.	.	9.1	.	.
CC(=O)Nc1sc2c(c1-c1nc(-c3ccccc3)cs1)CCN(C(C)C)C2	.	.	6.7	.	.
O=C(Nc1ccc(OC(F)(F)F)cc1)c1[nH]ncc1[N+](=O)[O-]	37.3*	4.4	-13.0	6.5	3.0
O=c1[nH]n2c(=O)c3c([nH]c2c1N=Nc1cccc(C(F)(F)F)c1)CCCC3	23.7	29.8	-2.3	15.5	30.4*
O=C1CC2c3cc(Br)ccc3CCN2C(=O)CN1Cc1ccccc1 (stereo not drawn)	.	.	-5.6	.	.
CCN(c1ccccc1)S(=O)(=O)c1ccc(Cl)c(NC(=O)COC(=O)c2cccc(OC)c2O)c1	9.4	12.6	-0.9	4.6	7.3
CNC[C@H](Cc1cccc2ccccc12)NC[C@H](CCSC)NCC1CCC(C(C)(C)C)CC1 (stereo partly drawn)	.	64.7*	.	.	.
COc1cc(C(=O)OCC(=O)NC2CCCC2)cc(OC)c1OC	17.7	0.4	1.2	6.8	7.0
CC(=O)c1cccc(NC(=O)CSc2nc3ccccc3c(=O)n2CCCN2CCOCC2)c1	5.7	-0.3	8.2	-3.1	5.6
O=C(N[C@H](Cc1ccccc1)C(=O)N1CCN(CC(=O)N2CCCC2)CC1)[C@H]1O[C@@H](n2ccc(=O)[nH]c2=O)[C@H](O)[C@@H]1O	.	.	-7.0	.	.
O=C(NCc1ccccc1)[C@H]1CCCN1C(=O)[C@H]1CCCN1C(=O)c1ccccc1C(F)(F)F	.	.	-8.0	.	.
O=C1C(Cl)=C(NCCc2ccccc2)C(=O)c2ccccc21	30.4*	.	19.0	39.9*	33.1*
